Tests used:
[1] = Drug concentration in male Lister Hooded pigmented rat pituitary gland assessed as radioactivity per gram of tissue at 20 mg/kg administered as single dose via gastric gavage measured after 168 hrs by autoradiographic analysis; assay type: ADME, organism-based; design: dose 20 mg/kg, dosed compound name [14C]Sunitinib; settings: in vivo, po
[2] = test system: Small intestine; assay: Drug concentration in female albino rat small intestine assessed as radioactivity per gram of tissue at 20 mg/kg administered as single dose via gastric gavage measured after 6 hrs by autoradiographic analysis; assay type: ADME, organism-based; design: dose 20 mg/kg, dosed compound name [14C]Sunitinib; settings: in vivo, po
[3] = test system: Brain; assay: Drug concentration in male albino rat brain assessed as radioactivity per gram of tissue at 20 mg/kg administered as single dose via gastric gavage measured after 72 hrs by autoradiographic analysis; assay type: ADME, organism-based; design: dose 20 mg/kg, dosed compound name [14C]Sunitinib; settings: in vivo, po
[4] = test system: Kidney; assay: Drug concentration in female albino rat kidney assessed as radioactivity per gram of tissue at 20 mg/kg administered as single dose via gastric gavage measured after 6 hrs by autoradiographic analysis; assay type: ADME, organism-based; design: dose 20 mg/kg, dosed compound name [14C]Sunitinib; settings: in vivo, po
Procedure, shortened: (§1)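 Sprague Dawley albino rats, ca 7-8 weeks old, dosed once by gastric gavage with [14C]sunitinib L-malate (15 mg freebase/kg, 100 µCi/kg). One male and one female killed by CO2 at 3, 6, 24, 72 and 168 h. Carcasses frozen in solid CO2/hexane, embedded and cut into 30 µm sagittal sections, then freeze-dried. Radioactivity quantified by whole-body autoradiography against standards by regression, background subtracted.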

[5] = Drug concentration in female Lister Hooded pigmented rat uveal tract assessed as radioactivity per gram of tissue at 20 mg/kg administered as single dose via gastric gavage measured after 168 hrs by autoradiographic analysis; assay type: ADME, organism-based; design: dose 20 mg/kg, dosed compound name [14C]Sunitinib; settings: in vivo, po
Procedure, shortened: (§2)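 Lister Hooded (pigmented) rats, ca 7-8 weeks old, acclimated 7 days, given [14C]sunitinib L-malate by gastric gavage at 20 mg/kg (15 mg freebase/kg, 100 µCi/kg). One male and one female killed by CO2 at 24, 72, 168 and 336 h. Carcasses frozen in solid CO2/hexane and embedded in frozen cellulose. 30 µm sagittal cryosections were freeze-dried. Tissue radioactivity measured by quantitative whole-body autoradiography against calibration standards, with background subtracted.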

[6] = Drug concentration in female albino rat bladder assessed as radioactivity per gram of tissue at 20 mg/kg administered as single dose via gastric gavage measured after 72 hrs by autoradiographic analysis; assay type: ADME, organism-based, Urinary bladder; design: dose 20 mg/kg, dosed compound name [14C]Sunitinib; settings: in vivo, po
Procedure, shortened: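 Sprague Dawley (albino) rats, ca 7-8 weeks old, received a single gastric-gavage dose of [14C]sunitinib L-malate at 20 mg/kg (15 mg freebase/kg, 100 µCi/kg). One animal per sex killed by CO2 at 3, 6, 24, 72 and 168 h, then frozen in CO2/hexane. 30 µm sagittal sections were cut and freeze-dried. Radioactivity per gram quantified by whole-body autoradiography using regression against standards. LOQ 0.04–0.06 µg freebase equiv/g.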

[7] = test system: Stomach; assay: Drug concentration in female Lister Hooded pigmented rat stomach assessed as radioactivity per gram of tissue at 20 mg/kg administered as single dose via gastric gavage measured after 24 hrs by autoradiographic analysis; assay type: ADME, organism-based; design: dose 20 mg/kg, dosed compound name [14C]Sunitinib; settings: in vivo, po; procedure, shortened: as §2
[8] = Drug concentration in female Lister Hooded pigmented rat uveal tract assessed as radioactivity per gram of tissue at 20 mg/kg administered as single dose via gastric gavage measured after 24 hrs by autoradiographic analysis; assay type: ADME, organism-based; design: dose 20 mg/kg, dosed compound name [14C]Sunitinib; settings: in vivo, po; procedure, shortened: as §2
[9] = Drug concentration in female albino rat preputial gland assessed as radioactivity per gram of tissue at 20 mg/kg administered as single dose via gastric gavage measured after 6 hrs by autoradiographic analysis; assay type: ADME, organism-based; design: dose 20 mg/kg, dosed compound name [14C]Sunitinib; settings: in vivo, po; procedure, shortened: as §1
[10] = Drug concentration in male albino rat testis assessed as radioactivity per gram of tissue at 20 mg/kg administered as single dose via gastric gavage measured after 72 hrs by autoradiographic analysis; assay type: ADME, organism-based; design: dose 20 mg/kg, dosed compound name [14C]Sunitinib; settings: in vivo, po
[11] = Drug concentration in female albino rat skeletal muscle assessed as radioactivity per gram of tissue at 20 mg/kg administered as single dose via gastric gavage measured after 24 hrs by autoradiographic analysis; assay type: ADME, organism-based; design: dose 20 mg/kg, dosed compound name [14C]Sunitinib; settings: in vivo, po
[12] = test system: Spleen; assay: Drug concentration in female Lister Hooded pigmented rat spleen assessed as radioactivity per gram of tissue at 20 mg/kg administered as single dose via gastric gavage measured after 24 hrs by autoradiographic analysis; assay type: ADME, organism-based; design: dose 20 mg/kg, dosed compound name [14C]Sunitinib; settings: in vivo, po; procedure, shortened: as §2
[13] = test system: Zone of skin; assay: Drug concentration in male Lister Hooded pigmented rat abdomen skin assessed as radioactivity per gram of tissue at 20 mg/kg administered as single dose via gastric gavage measured after 168 hrs by autoradiographic analysis; assay type: ADME, organism-based; design: dose 20 mg/kg, dosed compound name [14C]Sunitinib; settings: in vivo, po
[14] = Drug concentration in male Lister Hooded pigmented rat pituitary gland assessed as radioactivity per gram of tissue at 20 mg/kg administered as single dose via gastric gavage measured after 72 hrs by autoradiographic analysis; assay type: ADME, organism-based; design: dose 20 mg/kg, dosed compound name [14C]Sunitinib; settings: in vivo, po
[15] = test system: Cynomolgus monkey; assay: Drug recovery in cage residue of male cynomolgus monkey at 6 mg/kg, po administered as single dose during 0 to 336 hrs by liquid scintillation counting; assay type: ADME, organism-based, Macaca fascicularis; design: dose 6 mg/kg, dosed compound name [14C]Sunitinib, route oral; settings: in vivo
[16] = test system: Cynomolgus monkey; assay: Tmax as total radioactivity in female cynomolgus monkey plasma at 6 mg/kg, po administered as single dose by LC/MS/MS analysis; assay type: ADME, organism-based, Macaca fascicularis; design: dose 6 mg/kg, dosed compound name [14C]Sunitinib, route oral; settings: in vivo
[17] = Drug recovery in feces of male Sprague-Dawley rat at 15 mg/kg, po administered as single dose during 0 to 72 hrs by liquid scintillation counting; assay type: ADME, organism-based; design: dose 15 mg/kg, dosed compound name [14C]Sunitinib, route oral; settings: in vivo
[18] = test system: Heart; assay: Drug concentration in male Lister Hooded pigmented rat heart assessed as radioactivity per gram of tissue at 20 mg/kg administered as single dose via gastric gavage measured after 24 hrs by autoradiographic analysis; assay type: ADME, organism-based; design: dose 20 mg/kg, dosed compound name [14C]Sunitinib; settings: in vivo, po
[19] = Drug concentration in male Lister Hooded pigmented rat uveal tract assessed as radioactivity per gram of tissue at 20 mg/kg administered as single dose via gastric gavage measured after 24 hrs by autoradiographic analysis; assay type: ADME, organism-based; design: dose 20 mg/kg, dosed compound name [14C]Sunitinib; settings: in vivo, po
[20] = Drug concentration in male Lister Hooded pigmented rat testis assessed as radioactivity per gram of tissue at 20 mg/kg administered as single dose via gastric gavage measured after 24 hrs by autoradiographic analysis; assay type: ADME, organism-based; design: dose 20 mg/kg, dosed compound name [14C]Sunitinib; settings: in vivo, po

Radiolabel recovery [1]: 81.06 ugequiv
Radiolabel recovery [2]: 10.28 ugequiv
Radiolabel recovery [3]: 0.07 ugequiv
Radiolabel recovery [4]: 16.48 ugequiv
Radiolabel recovery [5]: 276.19 ugequiv
Radiolabel recovery [6]: 0.14 ugequiv
Radiolabel recovery [7]: 0.64 ugequiv
Radiolabel recovery [8]: 124.52 ugequiv
Radiolabel recovery [9]: 14.48 ugequiv
Radiolabel recovery [10]: 0.39 ugequiv
Radiolabel recovery [11]: 0.33 ugequiv
Radiolabel recovery [12]: 2.79 ugequiv
Radiolabel recovery [13]: 0.58 ugequiv
Radiolabel recovery [14]: 1.65 ugequiv
Radiolabel recovery [15]: 1.9%
Tmax [16]: 4 h
Radiolabel recovery [17]: 75.2%
Radiolabel recovery [18]: 0.43 ugequiv
Radiolabel recovery [19]: 18.79 ugequiv
Radiolabel recovery [20]: 2.27 ugequiv
Compound: CCN(CC)CCNC(=O)c1c(C)[nH]c(/[14CH]=C2\C(=O)Nc3ccc(F)cc32)c1C.O=C(O)C[C@H](O)C(=O)O

Reference: ChEMBL document CHEMBL3525900, “Pharmacokinetics, distribution, and metabolism of [14C]sunitinib in rats, monkeys, and humans” (Drug Metab Dispos, 2012)
